Ki, IC50 and inhibition data for 13 molecules are collected here from ChEMBL document CHEMBL1140344, “New 2-arylpyrazolo[4,3-c]quinoline derivatives as potent and selective human A3 adenosine receptor antagonists” (J Med Chem, 2005).

Experiment [1] concerns the target T1, Adenosine receptor A2a (Homo sapiens, UniProt P29274). The experiment can be described thus: Inhibition of [3H]ZM-241385 binding to human adenosine A2a receptor expressed in CHO cells; (n=3 - 6). The class given is cell-based. The procedure, abridged:
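Membranes from human A2A-transfected CHO cells, pretreated with adenosine deaminase. 50 µg protein incubated 60 min at 4 °C in 50 mM Tris HCl, 10 mM MgCl₂, pH 7.4 with [³H]ZM241385 and 6–8 concentrations of test ligand. Nonspecific binding defined with 1 µM ZM241385. Separated by filtration, counted by scintillation. Ki via Cheng–Prusoff.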

The target of a further experiment is T2, Adenosine receptor A1 (Homo sapiens, UniProt P30542).
T2 sequence (P30542 whole entry): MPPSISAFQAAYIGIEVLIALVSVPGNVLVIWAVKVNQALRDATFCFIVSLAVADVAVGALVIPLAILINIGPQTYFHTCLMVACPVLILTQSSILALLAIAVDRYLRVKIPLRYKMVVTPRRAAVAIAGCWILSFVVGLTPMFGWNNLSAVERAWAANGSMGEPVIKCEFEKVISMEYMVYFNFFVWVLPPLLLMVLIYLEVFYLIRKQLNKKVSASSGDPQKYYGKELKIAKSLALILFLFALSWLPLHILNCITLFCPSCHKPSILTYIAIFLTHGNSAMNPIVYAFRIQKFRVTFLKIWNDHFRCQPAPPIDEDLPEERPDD
Briefly: Inhibition of [3H]DPCPX binding to human adenosine A1 receptor expressed in CHO cells; (n=3 - 6). The class given is cell-based. An outline of the steps:
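Membranes from human A1-transfected CHO cells, pretreated with adenosine deaminase 3 IU/ml for 30 min at 37 °C. 50 µg protein incubated 120 min at 25 °C in 50 mM Tris HCl pH 7.4 with 1 nM [³H]DPCPX and 6–8 concentrations of test ligand. Nonspecific binding defined with 10 µM CHA. Separated by GF/B filtration, counted by scintillation. Ki via Cheng–Prusoff.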

The target of experiment [2] is T3, Adenosine receptor A3 (Homo sapiens, UniProt P0DMS8).
T3 sequence (P0DMS8 whole entry): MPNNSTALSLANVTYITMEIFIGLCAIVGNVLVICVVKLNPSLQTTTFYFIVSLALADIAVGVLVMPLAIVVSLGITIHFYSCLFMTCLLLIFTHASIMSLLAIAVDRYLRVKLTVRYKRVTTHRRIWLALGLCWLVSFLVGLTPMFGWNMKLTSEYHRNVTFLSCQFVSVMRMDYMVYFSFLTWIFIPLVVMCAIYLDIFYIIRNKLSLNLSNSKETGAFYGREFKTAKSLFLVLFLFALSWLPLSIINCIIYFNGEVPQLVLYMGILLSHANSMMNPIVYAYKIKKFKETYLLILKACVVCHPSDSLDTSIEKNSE
Briefly: Inhibition of [3H]MRE3008-F20 binding to human adenosine A3 receptor expressed in CHO cells; (n=3 - 6). Format: cell-based.

A further experiment has as its target T4, Adenosine receptor A2b (Homo sapiens, UniProt P29275).
T4 sequence (P29275 whole entry): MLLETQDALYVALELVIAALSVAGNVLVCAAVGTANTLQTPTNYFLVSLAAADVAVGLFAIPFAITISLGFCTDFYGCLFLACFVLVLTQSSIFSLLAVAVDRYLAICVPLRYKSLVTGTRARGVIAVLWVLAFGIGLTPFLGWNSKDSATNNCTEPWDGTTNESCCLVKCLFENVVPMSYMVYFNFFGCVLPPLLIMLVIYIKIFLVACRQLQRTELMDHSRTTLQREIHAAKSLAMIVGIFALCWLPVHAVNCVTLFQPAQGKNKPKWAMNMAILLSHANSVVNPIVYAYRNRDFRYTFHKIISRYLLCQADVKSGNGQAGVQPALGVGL
The experiment can be described thus: Inhibition of 100 nM-NECA stimulation of cAMP levels in human adenosine A2b receptor expressing CHO cells. The class given is cell-based. An outline of the steps:
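CHO cells stably transfected with human A2B receptor, grown in DMEM/F12 with 10% FCS and G418, 37 °C. Cells trypsinised and suspended at 1 × 10⁶ cells/assay in pH 7.4 buffer with 2 IU/ml adenosine deaminase and Ro 20-1724. Preincubated 10 min at 37 °C, then challenged with 100 nM NECA. Stopped with cold 6% TCA. cAMP measured by competitive binding to [³H]cAMP with adrenal binding protein. IC50 from sigmoid nonlinear regression.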

Experiment [3] has as its target T5, Adenosine receptor A2b (Homo sapiens) (UniProt P29275).
T5 sequence (whole entry): T4 sequence (P29275 whole entry)
Briefly: Percent inhibition of human adenosine A2b receptor expressed in CHO cells. Format: cell-based. Details: concentration or dose not given beside the values. The settings on record: concentration not given here.

Experiment [4] has as its target T6, Adenosine receptor A1 (Homo sapiens) (UniProt P30542).
T6 sequence (whole entry): T2 sequence (P30542 whole entry)
The experiment can be described thus: Percentage inhibition of [3H]DPCPX binding to human adenosine A1 receptor expressed in CHO cells; (n=3 - 6). The class given is cell-based. Conditions: concentration not given here.

Experiment [5] addresses T1, Adenosine receptor A2a. Briefly: Percent inhibition of [3H]ZM-241385 binding to human adenosine 2Aa receptor expressed in CHO cells; (n=3 - 6). The class given is cell-based. Details: concentration or dose not given beside the values. Conditions: concentration not given here.
Experiment [6] concerns the target T3, Adenosine receptor A3. The experiment can be described thus: Inhibition of cAMP accumulation in human adenosine A3 receptor assay as inhibition of Cl-IB-MECA. Format: functional.
Experiment [7] has as its target T6, Adenosine receptor A1 (Homo sapiens). Briefly: Percent inhibition [3H]DPCPX binding to human adenosine A1 receptor expressed in CHO cells; (n=3 - 6). Format: cell-based. Details: concentration or dose not given beside the values. Conditions: concentration not given here.

T1 sequence (P29274 whole entry): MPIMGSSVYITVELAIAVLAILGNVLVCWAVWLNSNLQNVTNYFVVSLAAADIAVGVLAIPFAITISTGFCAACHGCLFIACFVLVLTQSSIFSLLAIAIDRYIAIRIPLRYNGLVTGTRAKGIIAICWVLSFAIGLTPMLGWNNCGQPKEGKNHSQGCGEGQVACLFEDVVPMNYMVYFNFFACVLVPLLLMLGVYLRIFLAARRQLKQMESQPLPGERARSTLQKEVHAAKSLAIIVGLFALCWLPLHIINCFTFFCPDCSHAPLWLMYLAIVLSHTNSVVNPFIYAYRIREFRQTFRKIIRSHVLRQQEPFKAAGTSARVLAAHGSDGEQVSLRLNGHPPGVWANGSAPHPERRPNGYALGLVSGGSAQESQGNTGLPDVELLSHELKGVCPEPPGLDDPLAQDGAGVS

`Oc1nc2ccccc2c2nn(-c3ccccc3)cc12`: the Ki at Adenosine receptor A2a [1] was above 1000 nM; on Adenosine receptor A1, above 1000 nM; on Adenosine receptor A3 [2], 27 nM; at Adenosine receptor A3 [6] it was 55 nM. In addition, the IC50 against Adenosine receptor A2b was above 1000 nM. The inhibition was 1% in experiment [3], 5% in [4] and 2% at Adenosine receptor A2a [5].

Take `Cc1ccc(-n2cc3c(O)nc4ccccc4c3n2)cc1`: the inhibition in experiment [3] was determined as 2%; in [7] it was 3%; on Adenosine receptor A2a [5], 1%.

Take `COc1nc2ccccc2c2nn(-c3ccccc3)cc12`: the figures for the inhibitory constant (Ki) at Adenosine receptor A2a [1], at Adenosine receptor A1 and on Adenosine receptor A3 [2] were above 1000 nM, above 1000 nM and 166 nM, respectively. Besides, the 50% inhibitory concentration (IC50) against Adenosine receptor A2b is above 1000 nM. The results for the inhibition (in [3]; in experiment [7]; at Adenosine receptor A2a [5]) were 10%, 16% and 5%, respectively.

On to `c1ccc(CNc2nc3ccccc3c3nn(-c4ccccc4)cc23)cc1`, for which the Ki was above 1000 nM at Adenosine receptor A2a [1], above 1000 nM on Adenosine receptor A1 and 125 nM at Adenosine receptor A3 [2]. This molecule gave an IC50 on Adenosine receptor A2b above 1000 nM. Also, the inhibition worked out at 1% in experiment [3], 4% in experiment [7] and 2% at Adenosine receptor A2a [5].

As to `c1ccc(-n2cc3cnc4ccccc4c3n2)cc1`, the values for the Ki at Adenosine receptor A2a [1], at Adenosine receptor A1 and at Adenosine receptor A3 [2] were above 1000 nM, above 1000 nM and 212 nM, respectively. In addition, the IC50 on Adenosine receptor A2b is above 1000 nM. Further, the inhibition was 1% in [3], 5% in experiment [7] and 3% at Adenosine receptor A2a [5].

As for `CCc1ccc(-n2cc3c(=O)[nH]c4ccccc4c3n2)cc1`, the inhibition constant (Ki) was above 1000 nM on Adenosine receptor A2a [1], above 1000 nM on Adenosine receptor A1 and 157 nM on Adenosine receptor A3 [2]. For the same molecule, at Adenosine receptor A2b, the IC50 was above 1000 nM.

For the molecule `Cc1ccc(-n2cc3c(=O)[nH]c4ccccc4c3n2)cc1`, the inhibitory constant (Ki) at Adenosine receptor A2a [1] and at Adenosine receptor A1 was above 1000 nM in each case. The same molecule yielded a half-maximal inhibitory concentration (IC50) against Adenosine receptor A2b above 1000 nM.

`Sc1nc2ccccc2c2nn(-c3ccccc3)cc12`: the results for the inhibition constant (Ki) on Adenosine receptor A2a [1], at Adenosine receptor A1 and on Adenosine receptor A3 [2] were above 1000 nM, above 1000 nM and 220 nM, respectively. The molecule also showed an IC50 at Adenosine receptor A2b above 1000 nM. The inhibition worked out at 11% in experiment [3], 14% in [7] and 8% on Adenosine receptor A2a [5].

Regarding `COc1ccc(-n2cc3c(O)nc4ccccc4c3n2)cc1`, the Ki is above 1000 nM on Adenosine receptor A2a [1], above 1000 nM at Adenosine receptor A1, 16 nM at Adenosine receptor A3 [2] and 42 nM on Adenosine receptor A3 [6]. This molecule displayed an IC50 on Adenosine receptor A2b above 1000 nM. In addition, the inhibition amounted to 2% in experiment [3], 1% in [7] and 1% at Adenosine receptor A2a [5].

Turning to `Oc1nc2ccccc2c2nn(-c3ccc(Cl)cc3)cc12`, the inhibition constant (Ki) at Adenosine receptor A2a [1] is above 1000 nM; on Adenosine receptor A1, above 1000 nM; at Adenosine receptor A3 [2] it was 19 nM. Also, the 50% inhibitory concentration (IC50) on Adenosine receptor A2b is above 1000 nM. In addition, the inhibition came to 1% in experiment [3], 4% in experiment [7] and 1% on Adenosine receptor A2a [5].

Regarding `Oc1nc2ccccc2c2nn(-c3ccccc3Cl)cc12`, the Ki is above 1000 nM on Adenosine receptor A2a [1], above 1000 nM at Adenosine receptor A1 and 44 nM on Adenosine receptor A3 [2]. The same molecule showed an IC50 at Adenosine receptor A2b above 1000 nM. Further, the results for the inhibition (in experiment [3]; in [7]; at Adenosine receptor A2a [5]) were 8%, 3% and 1%, respectively.

With `Oc1nc2ccccc2c2nn(-c3ccc(F)cc3)cc12`, the inhibition constant Ki on Adenosine receptor A2a [1] was above 1000 nM; on Adenosine receptor A1, above 1000 nM; at Adenosine receptor A3 [2], 27 nM. The molecule also returned an IC50 on Adenosine receptor A2b above 1000 nM. Also, the inhibition (in [3]; in [7]; on Adenosine receptor A2a [5]) was 10% in each case.

As to `CCc1ccc(-n2cc3c(O)nc4ccccc4c3n2)cc1`, the inhibition in [3] turned out to be 13%; in experiment [7], 12%; on Adenosine receptor A2a [5], 1%.
